This is a sample that favours compounds with a hit; in the whole collection about 3.7% have one here.
INS promoter inh: TRM-6 insulin promoter activity inhibition | TRM-6 cells (human fetal islet line), insulin promoter-eGFP reporter, imaging; reporter expression induced with tamoxifen | inhibition, % at 2 µM | hit rate 0.9% among 130,000 | AID 1273;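 active means inhibition above the mean plus 3 SD, with well images judged a real hit on visual review, cut at about 60% in these data, passing the limit was not always enough; inconclusive means inhibition over the cutoff but images rejected on review; inactive means inhibition not above the cutoff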
RAM inhibit: blocks the yeast RAM network; S. cerevisiae dse1pr::URA3 reporter, 5-FOA growth OD615, 2 d; analog-sensitive cbk1-as2 kinase mutant strain; inhibition, % at 50 µM; hit rate 1.8% among 190,000; AID 868;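 active means inhibition above a set limit, 3 SD over mean compound inhibition, cut at about 8.4% in these data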;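 further: 0% = DMSO-only wells with no growth and 100% = 10 µM 1-NA-PP1 full growth; inhibition rescues growth on 5-FOA so higher OD means more RAM inhibition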
Yeast life ext: yeast lifespan extension; S. cerevisiae growth with nicotinamide, OD615; deaD strain in restrictive glucose medium; inhibition of the nicotinamide effect, % at 10 µM; hit rate 0.68% among 130,000; AID 775;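 active means inhibition above a set limit, placed 3 SD over the median of all compounds, cut at about 26% in these data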;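 further: 0% = nicotinamide-treated wells and 100% = cells grown without nicotinamide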
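Measured by: optical density (absorbance) at 615 nm; System: modified budding yeast, DeaD strain; Medium: restrictive CSMM-D dextrose medium; Timing: 4 h preincubation then 48 h treatment at 30 °C.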
HMGR II inh: E. faecalis class II HMG-CoA reductase inhibition | purified E. faecalis HMGR, NADPH absorbance 340 nm kinetic | inhibition, % at 10 µM | hit rate 0.41% among 190,000 | AID 1066;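 active means inhibition above a set limit, the median over all tested compounds plus 3 SD, cut at about 9.5% in these data; inconclusive means no clear call, values can overlap the other calls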;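 further: enzyme runs in reverse so mevalonate oxidation gives rising NADPH absorbance; 0% = complete reaction with DMSO and 100% = background rate lacking mevalonate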
Yeast growth inh: yeast BB579 growth reduction in restrictive medium | AID 804 | hit rate 0.51% among 140,000 | inhibition, % at 10 µM | S. cerevisiae BB579 growth, OD615, 48 h;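 active means inhibition above a set limit, 3 SD over the mean compound inhibition, cut at about 44% in these data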
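System: Saccharomyces cerevisiae DeaD strain BB579, replicative lifespan model yeast | Buffer or medium: Restrictive glucose-based CSMM-D medium | Times: 4 h preincubation and 48 h exposure at 30 °C | Detection: OD615 turbidity measurement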
* hit, by the source's call; i = inactive; u = inconclusive; x = no result shown.

SMILES	INS promoter inh	RAM inhibit	Yeast life ext	HMGR II inh	Yeast growth inh
COc1cccc(C(=O)/C=C/c2ccc(SC)cc2)c1	x	9.2*	-24	1	-31
Cc1ccnc(N2CCN(c3c4c(c(C#N)c5nc6ccccc6n35)CCC4)CC2)c1	86*	x	x	x	x
CSC1=NCCN1S(=O)(=O)c1ccc(F)cc1	0	0	x	0	x
CCN(CC)S(=O)(=O)c1cc(NC(=O)[C@@H](NC(N)=O)C(C)C)ccc1C	x	0	x	0	x
Clc1ccc(COc2cccc(CNCc3ccncc3)c2)cc1	x	-1	x	-1	x
COc1cccc(CNS(=O)(=O)c2ccc(S(=O)(=O)N3CCCC3)cc2)c1	13	3	x	-6	x
CCCCN(C(=O)CN1CCOCC1)c1c(N)n(CC(C)C)c(=O)[nH]c1=O	x	0	4	-5	-32
COc1ccc(CN(C)CC(=O)NC2CCCc3ccccc32)cc1OC (stereo not given)	-41	2	x	3	x
CC(C)N(C(=O)Cn1c(SCC(=O)NCc2ccc3c(c2)OCO3)nc2ccccc21)C(C)C	-160	5	x	-5	-10
O=c1[nH]c2cccnc2n1Cc1ccccc1	82*	0	26	0	-9
COC(=O)Oc1ccc(/C=N/NC(=O)CN(c2ccccc2Cl)S(C)(=O)=O)cc1OC	29	0	-17	-1	-78
CCOC(=O)c1ccccc1NS(=O)(=O)c1ccc(S(=O)(=O)N2CCCC2)cc1	x	10*	2	-2	-32
CC(C)(C)c1ccc(NC(=O)COC(=O)c2ccc([N+](=O)[O-])s2)cc1	24	-2	-11	-3	100*
COc1ccc(C2C3=C(N=C4SCC(=O)N42)c2ccccc2CC3)cc1 (stereo not given)	71*	1	-11	0	2
CC1CCc2cc(F)cc3c(O)c(C(=O)NCC4CCCO4)c(=O)n1c23 (stereo not given)	16	11*	-1	2	-66
Cc1[nH]oc(=O)c1N=Nc1c(Cl)cccc1Cl	23	-1	37*	-4	2
Cc1cc(=O)[nH]c(SCc2nc3ccccc3s2)n1	x	0	-13	-4	46*
CC1CCCN(C(=O)N2c3ccccc3Sc3ccccc32)C1 (stereo not given)	-7	10*	-6	-8	-25
N#CC1=C(N)N2C(=C(C#N)C1c1cccc(Br)c1)Nc1ccccc12 (stereo not given)	x	8.9*	1	-6	-44
COc1cccc(C(=O)Nc2cccc(C(=O)N3CCOCC3)c2)c1	66	0	1	-2	-55
O=C(OCC#CCSc1nc2ccccc2o1)c1ccco1	-42	1	-11	-4	8
Cc1cc(SCC(=O)OCC(=O)NC(C)c2ccccc2)c(C)cc1Br (stereo not given)	24	10*	1	-1	-3
O=C(CSc1nnc(Cc2cc(=O)[nH]c(=O)[nH]2)n1-c1ccccc1)N1CCCc2ccccc21	x	8.6*	-3	-2	-20
CCC(CC)C(=O)OCC(=O)Nc1cc(OC)c([N+](=O)[O-])cc1C	64*	1	4	-1	-21
Cn1ncc(Cl)c1C(=O)NCc1ccco1	x	0	x	-1	x
SMILES	INS promoter inh	RAM inhibit	Yeast life ext	HMGR II inh	Yeast growth inh
CCOC(=O)C1=C(CC)Nc2ccccc2N=C1NC(=O)Nc1ccccc1OC	-23	4	-21	-4	-16
CC(=O)Nc1ccccc1C(=O)N1CCN(Cc2ccccc2)CC1	0	-1	x	-2	x
Cc1ccc(N=Nc2c(=O)[nH]n3c(C)cc(C)nc23)cc1	-20	4	-12	2	7
CCOC(=O)c1sc(-c2ccccc2)cc1NC(=O)CSc1nnnn1C	x	8.4*	-7	-5	-7
COC(=O)c1cccc(S(=O)(=O)N(Cc2ccco2)Cc2cc3cc(OC)c(OC)cc3[nH]c2=O)c1	-13	8.9*	-4	0	-31
COc1ccccc1N(CN1CCCC1=O)C(=O)c1c(F)cccc1F	x	2	103*	6	-22
O=C1CSC(c2cccnc2)N1c1cccc(Cl)c1 (stereo not given)	25	1	x	13*	x
O=C(CSc1nnc(-c2n[nH]c3ccccc23)n1-c1ccccc1)Nc1cccc(Cl)c1	x	8.8*	7	1	-47
CS(=O)(=O)N1N=C(c2cccs2)CC1c1ccccc1F (stereo not given)	x	5	x	-1	x
O=C(N[C@@H](Cc1ccccc1)C(=O)OCc1ccccc1)c1nc[nH]c1C(=O)NCc1ccccc1	x	9.2*	x	0	x
C[C@@H](C(=O)NCc1ccccc1)[C@@H]1C[C@@]1(C)[C@@H](NC(=O)OCc1ccccc1)c1ccccc1	23	7	6	-12	3
NS(=O)(=O)c1ccc(CNC(=S)Nc2ccc(Cl)c(Cl)c2)cc1	x	2	x	-3	x
Cc1nnc(SCC(=O)N2c3ccccc3CC2C)[nH]c1=O (stereo not given)	58	0	5	2	-31
O=[N+]([O-])c1ccc(-c2cnc(SCc3ccccc3Cl)[nH]2)cc1	-3	0	-25	-7	-16
CCOC(=O)C(C)(C)Sc1nc2c(cnn2-c2ccc(C)cc2)c(=O)[nH]1	100*	3	x	-4	-17
COC(=O)c1cccc(S(=O)(=O)N(Cc2ccco2)Cc2cc3ccc(OC)cc3[nH]c2=O)c1	50	5	-5	3	-14
COc1cc(NC(=O)c2ccco2)c(C(=O)OCC(=O)c2c[nH]c3ccccc23)cc1OC	14	1	-2	-2	-5
COC(=O)[C@@]1(Cc2ccccc2)[C@H]2c3cc(C(=O)N4CCCC4)n(Cc4ccsc4Br)c3C[C@H]2CN1C(=O)c1ccccc1	-85	7	4	1	-30
Cc1[nH][nH]c(=O)c1C(c1c(C)[nH][nH]c1=O)c1cn(Cc2ccc(Cl)c(Cl)c2)c2ccccc12	x	3	8	39*	-12
Cc1ccc(-c2nc(CN3CCCCC3)cc(CN3CCCCC3)c2O)cc1	-7	2	x	-1	x
N#Cc1c(N)n(CCOC(=O)c2cccc(Br)c2)c2nc3ccccc3nc12	7	5	-17	-1	-61
Cc1cc2ccccc2n2c(SCC(=O)NCC3CCCO3)nnc12 (stereo not given)	38	3	x	-1	x
Clc1ccc(Sc2cc(Cl)c(-c3ccccc3)nn2)cc1	-22	5	2	1	-64
Cc1nn(Cc2ccccc2)c(Cl)c1/C=N/NC(=O)CNc1cccc(C(F)(F)F)c1	34	2	-1	-3	-40
C/C(CC(=O)NC1CCCC1)=N\NC(=O)Cc1csc(N)n1	54	2	-1	-6	-5
SMILES	INS promoter inh	RAM inhibit	Yeast life ext	HMGR II inh	Yeast growth inh
CCOC(=O)C1=C(CC)Nc2ccccc2N/C1=N\S(=O)(=O)c1ccc(C(=O)OCC)cc1	x	9.3*	x	-1	x
NC(=O)c1nsc(C(=O)N(CCc2ccccc2)C(C(=O)NC2CCCC2)c2ccco2)c1N (stereo not given)	-17	8.7*	-10	-6	-54
CC1CN(Cc2cnc(Cl)s2)CC(C)O1 (stereo not given)	x	-1	x	23*	x
CC(C)(C)CNc1cc(N2CCCC2)ccc1[N+](=O)[O-]	-126	6	1	-3	-3
C=CCOc1ccc(CNc2ccc(NC(=O)CC(C)C)cc2)cc1OC	7	1	-5	-1	-17
O=C(OCc1cccc([N+](=O)[O-])c1)c1ccc2ccccc2n1	x	9.6*	x	-4	x

From PubChem BioAssay
